Data published in ChEMBL document CHEMBL1152649, “Synthesis, cytotoxicity and human telomerase inhibition activities of a series of 1,2-heteroannelated anthraquinones and anthra[1,2-d]imidazole-6,11-dione homologues” (2009).

Key:
[1] = Cytotoxicity against human H1299 cells at 100 uM after 48 hrs by MTT assay; type: functional; settings: NCI-H1299, 48 h
In short: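 H1299 non-small cell lung cancer cells were grown in RPMI 1640 with 10% FBS, penicillin and streptomycin at 37 °C under 5% CO2. About 2 × 10³ cells per well were seeded and left 24 h. Compounds were dissolved fresh in DMSO, diluted into complete medium and applied for 48 h. MTT was then added for 4 h at 37 °C, followed by lysis buffer (20% SDS, 50% DMF) for 16 h, and absorbance was read at 550 nm.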

A549 = assay: Antiproliferative activity against human A549 cells assessed as cell growth at 10 uM; type: functional; settings: read-out: Activity
In short: (§1)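 NCI 60 cell line panel, single-dose screen (10^-5 M) run by the developmental therapeutics program protocol. Results are given as growth percent of treated cells relative to untreated control cells for each line.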

EKVX = assay: Antiproliferative activity against human EKVX cells assessed as cell growth at 10 uM; type: functional; settings: read-out: Activity; in short: as §1
SW-620 = assay: Antiproliferative activity against human SW620 cells assessed as cell growth at 10 uM; type: functional; settings: read-out: Activity
In short: (§2)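 NCI 60 cell line panel, single dose (10^-5 M), run per the Developmental Therapeutics Program protocol (one dose mean graph). Each result is the growth percentage of treated cells relative to untreated control cells.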

[2] = Antiproliferative activity against human Hs 578T cells assessed as cell growth at 10 uM; type: functional; settings: read-out: Activity; in short: as §1
T47D = assay: Antiproliferative activity against human T47D cells assessed as cell growth at 10 uM; type: functional; settings: read-out: Activity; in short: as §2
OVCAR-3 = assay: Antiproliferative activity against human OVCAR-3 cells assessed as cell growth at 10 uM; type: functional; settings: read-out: Activity; in short: as §1
OVCAR-4 = assay: Antiproliferative activity against human OVCAR4 cells assessed as cell growth at 10 uM; type: functional; settings: read-out: Activity; in short: as §1
OVCAR-5 = assay: Antiproliferative activity against human OVCAR5 cells assessed as cell growth at 10 uM; type: functional; settings: read-out: Activity; in short: as §1
OVCAR-8 = assay: Antiproliferative activity against human OVCAR8 cells assessed as cell growth at 10 uM; type: functional; settings: read-out: Activity; in short: as §1
CCRF-CEM = assay: Antiproliferative activity against human CCRF-CEM cells assessed as cell growth at 10 uM; type: functional; settings: read-out: Activity; in short: as §1
K562 = assay: Antiproliferative activity against human K562 cells assessed as cell growth at 10 uM; type: functional; settings: read-out: Activity; in short: as §1
SR = assay: Antiproliferative activity against human SR cells assessed as cell growth at 10 uM; type: functional; settings: read-out: Activity; in short: as §2
786-0 = assay: Antiproliferative activity against human 786-0 cells assessed as cell growth at 10 uM; type: functional; settings: read-out: Activity; in short: as §1
A498 = assay: Antiproliferative activity against human A498 cells assessed as cell growth at 10 uM; type: functional; settings: read-out: Activity; in short: as §1
ACHN = assay: Antiproliferative activity against human ACHN cells assessed as cell growth at 10 uM; type: functional; settings: read-out: Activity; in short: as §1
CAKI-1 = assay: Antiproliferative activity against human Caki1 cells assessed as cell growth at 10 uM; type: functional; settings: read-out: Activity; in short: as §1
SN12C = assay: Antiproliferative activity against human SN12C cells assessed as cell growth at 10 uM; type: functional; settings: read-out: Activity; in short: as §1
TK-10 = assay: Antiproliferative activity against human TK10 cells assessed as cell growth at 10 uM; type: functional; settings: read-out: Activity; in short: as §2
UO-31 = assay: Antiproliferative activity against human UO31 cells assessed as cell growth at 10 uM; type: functional; settings: read-out: Activity; in short: as §2
LOX IMVI = assay: Antiproliferative activity against human LOXIMVI cells assessed as cell growth at 10 uM; type: functional; settings: read-out: Activity; in short: as §1
M14 = assay: Antiproliferative activity against human M14 cells assessed as cell growth at 10 uM; type: functional; settings: read-out: Activity; in short: as §1
Malme-3M = assay: Antiproliferative activity against human MALME-3M cells assessed as cell growth at 10 uM; type: functional; settings: read-out: Activity; in short: as §1
SK-MEL-2 = assay: Antiproliferative activity against human SK-MEL-2 cells assessed as cell growth at 10 uM; type: functional; settings: read-out: Activity; in short: as §1
SK-MEL-28 = assay: Antiproliferative activity against human SK-MEL-28 cells assessed as cell growth at 10 uM; type: functional; settings: read-out: Activity; in short: as §1
SK-MEL-5 = assay: Antiproliferative activity against human SK-MEL-5 cells assessed as cell growth at 10 uM; type: functional; settings: read-out: Activity; in short: as §1
UACC-257 = assay: Antiproliferative activity against human UACC257 cells assessed as cell growth at 10 uM; type: functional; settings: read-out: Activity; in short: as §2
UACC-62 = assay: Antiproliferative activity against human UACC62 cells assessed as cell growth at 10 uM; type: functional; settings: read-out: Activity; in short: as §2
DU-145 = assay: Antiproliferative activity against human DU145 cells assessed as cell growth at 10 uM; type: functional; settings: read-out: Activity; in short: as §1
SF-268 = assay: Antiproliferative activity against human SF268 cells assessed as cell growth at 10 uM; type: functional; settings: read-out: Activity; in short: as §1
SF-539 = assay: Antiproliferative activity against human SF539 cells assessed as cell growth at 10 uM; type: functional; settings: read-out: Activity; in short: as §1
SNB-19 = assay: Antiproliferative activity against human SNB19 cells assessed as cell growth at 10 uM; type: functional; settings: read-out: Activity; in short: as §1
SNB-75 = assay: Antiproliferative activity against human SNB75 cells assessed as cell growth at 10 uM; type: functional; settings: read-out: Activity; in short: as §2
HOP-92 = assay: Antiproliferative activity against human HOP92 cells assessed as cell growth at 10 uM; type: functional; settings: read-out: Activity; in short: as §1
NCI-H226 = assay: Antiproliferative activity against human NCI-H226 cells assessed as cell growth at 10 uM; type: functional; settings: read-out: Activity; in short: as §1
NCI-H23 = assay: Antiproliferative activity against human NCI-H23 cells assessed as cell growth at 10 uM; type: functional; settings: read-out: Activity; in short: as §1
NCI-H322M = assay: Antiproliferative activity against human NCI-H322M cells assessed as cell growth at 10 uM; type: functional; settings: read-out: Activity; in short: as §1
NCI-H460 = assay: Antiproliferative activity against human NCI-H460 cells assessed as cell growth at 10 uM; type: functional; settings: read-out: Activity; in short: as §1
COLO 205 = assay: Antiproliferative activity against human COLO205 cells assessed as cell growth at 10 uM; type: functional; settings: read-out: Activity; in short: as §1
HCC 2998 = assay: Antiproliferative activity against human HCC2998 cells assessed as cell growth at 10 uM; type: functional; settings: read-out: Activity; in short: as §1
HCT-116 = assay: Antiproliferative activity against human HCT116 cells assessed as cell growth at 10 uM; type: functional; settings: read-out: Activity; in short: as §1
HCT-15 = assay: Antiproliferative activity against human HCT15 cells assessed as cell growth at 10 uM; type: functional; settings: read-out: Activity; in short: as §1
HT-29 = assay: Antiproliferative activity against human HT-29 cells assessed as cell growth at 10 uM; type: functional; settings: read-out: Activity; in short: as §1
KM12 = assay: Antiproliferative activity against human KM12 cells assessed as cell growth at 10 uM; type: functional; settings: read-out: Activity; in short: as §1
[3] = target: Telomerase reverse transcriptase (Homo sapiens) (UniProt O14746); assay: Inhibition of TERT in human H1299 cells assessed as residual transcriptional activity at 10 uM after 24 hrs by SEAP reporter gene assay; values are per cent of control
[4] = target: Telomerase reverse transcriptase (Homo sapiens) (UniProt O14746); assay: Inhibition of TERT in human H1299 cells assessed as residual transcriptional activity at 100 uM after 24 hrs by SEAP reporter gene assay; values are per cent of control

Sequence of Telomerase reverse transcriptase (Homo sapiens) (O14746 whole entry): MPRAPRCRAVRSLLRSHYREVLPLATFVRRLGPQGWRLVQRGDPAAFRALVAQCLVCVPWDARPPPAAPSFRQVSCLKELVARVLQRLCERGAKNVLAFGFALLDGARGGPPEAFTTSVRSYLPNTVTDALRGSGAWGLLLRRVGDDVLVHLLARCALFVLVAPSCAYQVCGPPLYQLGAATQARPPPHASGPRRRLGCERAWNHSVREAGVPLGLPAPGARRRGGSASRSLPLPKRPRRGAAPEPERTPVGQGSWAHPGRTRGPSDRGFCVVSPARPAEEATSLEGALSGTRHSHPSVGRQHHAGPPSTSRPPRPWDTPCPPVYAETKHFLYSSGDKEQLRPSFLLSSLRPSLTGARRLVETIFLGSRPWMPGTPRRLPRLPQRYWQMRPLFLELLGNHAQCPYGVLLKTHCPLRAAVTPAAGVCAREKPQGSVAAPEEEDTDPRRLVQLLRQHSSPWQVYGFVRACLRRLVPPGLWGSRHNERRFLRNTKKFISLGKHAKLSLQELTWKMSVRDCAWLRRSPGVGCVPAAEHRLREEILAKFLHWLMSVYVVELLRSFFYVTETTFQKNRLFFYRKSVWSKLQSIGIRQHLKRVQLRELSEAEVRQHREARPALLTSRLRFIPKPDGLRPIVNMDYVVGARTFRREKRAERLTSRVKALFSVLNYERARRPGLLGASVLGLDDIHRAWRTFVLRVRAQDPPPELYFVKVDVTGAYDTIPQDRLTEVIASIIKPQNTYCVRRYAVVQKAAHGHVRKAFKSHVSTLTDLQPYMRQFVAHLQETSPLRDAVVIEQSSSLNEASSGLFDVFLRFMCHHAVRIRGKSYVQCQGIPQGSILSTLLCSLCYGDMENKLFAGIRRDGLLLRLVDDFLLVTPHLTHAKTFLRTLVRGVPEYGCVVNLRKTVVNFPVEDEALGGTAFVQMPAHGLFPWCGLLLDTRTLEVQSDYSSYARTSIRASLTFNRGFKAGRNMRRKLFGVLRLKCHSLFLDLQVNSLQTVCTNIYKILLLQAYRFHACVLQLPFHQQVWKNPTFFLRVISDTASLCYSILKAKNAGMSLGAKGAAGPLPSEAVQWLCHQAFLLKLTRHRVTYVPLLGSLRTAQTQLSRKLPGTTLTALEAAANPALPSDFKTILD

Work on `CC1(C)Nc2ccc3c(c2N1)C(=O)c1ccccc1C3=O` yielded a viability at 100 µM [1] of 31%, a growth at 10 µM (A549) of 94.6% and a growth at 10 µM (EKVX) of 63.1%. For the same compound, the growth at 10 µM (SW-620) was 91.7%, the growth at 10 µM [2] was 68.4% and the growth at 10 µM (T47D) was 83%. For the same compound, the growth at 10 µM (OVCAR-3) was 78.2%, the growth at 10 µM (OVCAR-4) was 80.1% and the growth at 10 µM (OVCAR-5) was 96.5%. It also gave a growth at 10 µM (OVCAR-8) of 90.2%, a growth at 10 µM (CCRF-CEM) of 74% and a growth at 10 µM (K562) of 101%. It also gave a growth at 10 µM (SR) of 72.4%, a growth at 10 µM (786-0) of 86.2% and a growth at 10 µM (A498) of 80.6%. It also gave a growth at 10 µM (ACHN) of 50.2%, a growth at 10 µM (CAKI-1) of 61.7% and a growth at 10 µM (SN12C) of 92%. For the same compound, the growth at 10 µM (TK-10) was 62.4%, the growth at 10 µM (UO-31) was 30.6% and the growth at 10 µM (LOX IMVI) was 61.9%. For the same compound, the growth at 10 µM (M14) was 83.7%, the growth at 10 µM (Malme-3M) was 155% and the growth at 10 µM (SK-MEL-2) was 8.04%. For the same compound, the growth at 10 µM (SK-MEL-28) was 129%, the growth at 10 µM (SK-MEL-5) was 86.5% and the growth at 10 µM (UACC-257) was 118%. The growth at 10 µM (UACC-62) was 67.6%, the growth at 10 µM (DU-145) was 76% and the growth at 10 µM (SF-268) was 90.2%. The growth at 10 µM (SF-539) was 93.6%, the growth at 10 µM (SNB-19) was 94.3% and the growth at 10 µM (SNB-75) was 78%. For the same compound, the growth at 10 µM (HOP-92) was 5.1%, the growth at 10 µM (NCI-H226) was 89.7% and the growth at 10 µM (NCI-H23) was 87%. The growth at 10 µM (NCI-H322M) was 79.7%, the growth at 10 µM (NCI-H460) was 71.5% and the growth at 10 µM (COLO 205) was 90.6%. The growth at 10 µM (HCC 2998) was 137%, the growth at 10 µM (HCT-116) was 54.7% and the growth at 10 µM (HCT-15) was 64.6%. It also gave a growth at 10 µM (HT-29) of 103%, a growth at 10 µM (KM12) of 51.5% and a residual activity [3] of 73%. The residual activity [4] was 9%.

Work on `O=C1c2ccccc2C(=O)c2c1ccc1nccnc21` yielded a viability at 100 µM [1] of 6%, a growth at 10 µM (A549) of 47.1% and a growth at 10 µM (EKVX) of 82.6%. It also gave a growth at 10 µM (SW-620) of 39.2%, a growth at 10 µM [2] of 76.8% and a growth at 10 µM (T47D) of 85.2%. The growth at 10 µM (OVCAR-3) was 71.7%, the growth at 10 µM (OVCAR-4) was 94.2% and the growth at 10 µM (OVCAR-5) was 107%. It also gave a growth at 10 µM (OVCAR-8) of 47.5%, a growth at 10 µM (K562) of 37.2% and a growth at 10 µM (SR) of 82.9%. The growth at 10 µM (786-0) was 28.4%, the growth at 10 µM (A498) was 98.8% and the growth at 10 µM (ACHN) was 46.5%. The growth at 10 µM (CAKI-1) was 87.9%, the growth at 10 µM (SN12C) was 64.7% and the growth at 10 µM (TK-10) was 127%. For the same compound, the growth at 10 µM (UO-31) was 51.5%, the growth at 10 µM (LOX IMVI) was 44.2% and the growth at 10 µM (M14) was 59.8%. For the same compound, the growth at 10 µM (Malme-3M) was 181%, the growth at 10 µM (SK-MEL-2) was 6.66% and the growth at 10 µM (SK-MEL-28) was 97.5%. For the same compound, the growth at 10 µM (SK-MEL-5) was 66.6%, the growth at 10 µM (UACC-257) was 91.1% and the growth at 10 µM (UACC-62) was 90.5%. For the same compound, the growth at 10 µM (DU-145) was 93.3%, the growth at 10 µM (SF-268) was 68% and the growth at 10 µM (SF-539) was 40.7%. It also gave a growth at 10 µM (SNB-19) of 87.3%, a growth at 10 µM (SNB-75) of 105% and a growth at 10 µM (NCI-H226) of 86.7%. The growth at 10 µM (NCI-H23) was 65.1%, the growth at 10 µM (NCI-H322M) was 96.3% and the growth at 10 µM (NCI-H460) was 31.7%. For the same compound, the growth at 10 µM (COLO 205) was 71.6%, the growth at 10 µM (HCC 2998) was -7.15% and the growth at 10 µM (HCT-116) was 53.3%. The growth at 10 µM (HCT-15) was 52.1%, the growth at 10 µM (HT-29) was 81.9% and the growth at 10 µM (KM12) was 61%. The residual activity [3] was 26% and the residual activity [4] was 24%.
